Values joined by “and” are separate entries in the source; they are usually repeats but may differ in a detail not shown here. Identical values can stand only once. One block for each molecule: values may come before it.
Columns and labels:
hA3AR [1] = target: T1, hA3AR (Homo sapiens, UniProt P0DMS8); experiment: FCM competitive binding in hA3AR-CHO whole cells with MRS5218; settings: read-out: FCM binding at hA3AR, Ki, MRS5218 30 nM tracer, 60 min at 37 °C, 0.4 M sucrose
T1 sequence (P0DMS8 1-318): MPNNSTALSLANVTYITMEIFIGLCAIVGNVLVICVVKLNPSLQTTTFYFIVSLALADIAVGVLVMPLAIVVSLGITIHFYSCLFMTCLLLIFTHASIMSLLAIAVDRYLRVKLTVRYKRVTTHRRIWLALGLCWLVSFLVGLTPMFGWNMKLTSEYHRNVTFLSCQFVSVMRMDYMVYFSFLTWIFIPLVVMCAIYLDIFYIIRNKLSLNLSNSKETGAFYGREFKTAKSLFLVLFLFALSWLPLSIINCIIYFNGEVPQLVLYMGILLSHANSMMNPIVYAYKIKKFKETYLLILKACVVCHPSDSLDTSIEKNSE

mA3AR [2] = target: T2, mA3AR (Mus musculus, UniProt Q61618); experiment: FCM binding
T2 sequence (Q61618 1-319): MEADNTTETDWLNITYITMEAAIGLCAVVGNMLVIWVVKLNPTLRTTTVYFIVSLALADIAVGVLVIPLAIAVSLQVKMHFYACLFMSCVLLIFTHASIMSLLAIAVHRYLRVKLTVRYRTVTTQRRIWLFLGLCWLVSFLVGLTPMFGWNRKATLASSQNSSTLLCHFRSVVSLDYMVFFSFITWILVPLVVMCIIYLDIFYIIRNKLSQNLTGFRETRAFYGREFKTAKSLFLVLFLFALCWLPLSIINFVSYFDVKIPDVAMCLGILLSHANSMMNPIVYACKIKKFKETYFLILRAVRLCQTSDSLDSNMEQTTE
How it was run: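 HEK293 cells stably expressing mouse A3AR, grown in DMEM with 10% FBS and 0.6 mg/ml G418. Cells were incubated with fluorescent agonist (5–1,000 nM) at 37 °C for varied times. […] Cells were washed in ice-cold PBS and detached with 0.2% EDTA. MFI was read in FL-4 (635 nm laser) and fitted by non-linear least squares.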

hA3AR [3] = target: T1, hA3AR; experiment: FCM of MRS5704 in AR-expressing HEK293 cells; format: binding
mA1AR [4] = target: T3, mA1AR (Mus musculus, UniProt Q60612); format: binding; settings: read-out: Ki, A1AR (mouse), n = 3-4
T3 sequence (Q60612 1-326): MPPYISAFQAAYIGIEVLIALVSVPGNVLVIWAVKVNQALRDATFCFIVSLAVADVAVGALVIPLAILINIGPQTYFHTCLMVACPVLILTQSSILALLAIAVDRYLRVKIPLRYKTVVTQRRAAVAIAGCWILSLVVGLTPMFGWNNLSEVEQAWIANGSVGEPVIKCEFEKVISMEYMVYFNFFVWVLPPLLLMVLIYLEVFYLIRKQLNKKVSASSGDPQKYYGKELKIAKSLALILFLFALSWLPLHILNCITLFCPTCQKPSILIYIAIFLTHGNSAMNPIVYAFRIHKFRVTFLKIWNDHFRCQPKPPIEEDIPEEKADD
How it was run: (§1)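 Membranes from HEK293 cells stably expressing the mouse receptor were used in a competition assay following the human-receptor protocol. Test compound at increasing concentrations was incubated with radioligand and membranes in 50 mM Tris-HCl, pH 7.5, with 10 mM MgCl2, at 25 °C for 60 min. Bound and free were separated by GF/B filtration with ice-cold Tris washes. […] Ki was calculated from IC50 by nonlinear fitting.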

mA2AAR [5] = target: T4, mA2AAR (Mus musculus, UniProt Q60613); format: binding; settings: read-out: Ki, A2AAR (mouse), n = 3-4
How it was run: as §1

mA3AR [6] = target: T2, mA3AR; format: binding; settings: read-out: Ki, A3AR (mouse), n = 3-4
How it was run: as §1

mA2BAR = target: T5, mA2BAR (Mus musculus, UniProt Q60614); experiment: FCM binding in HEK293 cells expressing mA2BAR; settings: 1 µM, 2 h
T5 sequence (Q60614 1-332): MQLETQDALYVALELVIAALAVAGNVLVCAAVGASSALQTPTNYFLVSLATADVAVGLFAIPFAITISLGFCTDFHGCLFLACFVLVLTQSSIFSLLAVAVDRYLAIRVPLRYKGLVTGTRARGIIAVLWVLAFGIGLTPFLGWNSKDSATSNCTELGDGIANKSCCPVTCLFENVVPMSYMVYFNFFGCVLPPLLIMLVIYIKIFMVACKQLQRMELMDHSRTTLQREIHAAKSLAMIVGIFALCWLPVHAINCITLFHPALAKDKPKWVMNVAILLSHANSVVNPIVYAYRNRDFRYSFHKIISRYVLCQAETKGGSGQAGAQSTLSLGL
How it was run: (§2)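 Stable HEK293 lines expressing the mouse receptor were grown in DMEM with 10% FBS, 2 mM L-glutamine, penicillin/streptomycin and 0.6 mg/ml G418, then plated for 24 h at 37 °C, 5% CO2. At about 80% confluency, the fluorescent agonist (range 5–1000 nM) was added in fresh medium at 37 °C. Cells were then washed in ice-cold PBS, detached with 0.2% EDTA, spun twice at 400 × g and resuspended in PBS. MFI was read by flow cytometry (635 nm laser, FL-4, log mode).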

mA1AR [7] = target: T3, mA1AR; experiment: FCM binding in HEK293 cells expressing mA1AR; settings: 1 µM, 2 h
How it was run: as §2

mA2AAR [8] = target: T4, mA2AAR; experiment: FCM binding in HEK293 cells expressing mA2AAR; settings: 1 µM, 2 h
How it was run: as §2

hA1AR = target: T6, hA1AR (Homo sapiens, UniProt P30542); settings: inhibition of radioligand binding at 10 µM, ref [19],[21],[22]; cited from earlier work
T6 sequence (P30542 1-326): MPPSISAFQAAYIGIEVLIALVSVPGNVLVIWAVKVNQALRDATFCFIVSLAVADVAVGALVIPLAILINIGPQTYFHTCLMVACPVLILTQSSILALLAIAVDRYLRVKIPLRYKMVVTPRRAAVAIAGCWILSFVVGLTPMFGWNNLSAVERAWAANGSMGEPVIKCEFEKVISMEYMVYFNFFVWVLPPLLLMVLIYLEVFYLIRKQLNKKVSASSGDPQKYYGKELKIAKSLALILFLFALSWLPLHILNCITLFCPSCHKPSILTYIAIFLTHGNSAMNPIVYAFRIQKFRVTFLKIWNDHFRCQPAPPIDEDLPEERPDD

hA2AAR = hA2AAR (Homo sapiens, UniProt P29274); settings: read-out: Ki, A2AAR, ref [21],[22]; cited from earlier work
hA2AAR, sequence (P29274 whole entry): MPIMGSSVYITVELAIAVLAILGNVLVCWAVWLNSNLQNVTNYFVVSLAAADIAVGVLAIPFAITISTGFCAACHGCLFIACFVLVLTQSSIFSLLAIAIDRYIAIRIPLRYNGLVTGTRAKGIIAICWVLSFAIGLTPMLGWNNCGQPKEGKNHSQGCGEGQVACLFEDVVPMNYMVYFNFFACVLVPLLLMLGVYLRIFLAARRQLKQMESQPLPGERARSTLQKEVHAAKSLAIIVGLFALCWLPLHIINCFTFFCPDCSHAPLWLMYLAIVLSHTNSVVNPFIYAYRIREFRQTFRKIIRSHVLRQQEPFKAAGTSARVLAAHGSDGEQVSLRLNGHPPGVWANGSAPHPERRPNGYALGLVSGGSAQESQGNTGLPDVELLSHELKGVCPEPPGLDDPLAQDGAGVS

T4 sequence (Q60613 whole entry): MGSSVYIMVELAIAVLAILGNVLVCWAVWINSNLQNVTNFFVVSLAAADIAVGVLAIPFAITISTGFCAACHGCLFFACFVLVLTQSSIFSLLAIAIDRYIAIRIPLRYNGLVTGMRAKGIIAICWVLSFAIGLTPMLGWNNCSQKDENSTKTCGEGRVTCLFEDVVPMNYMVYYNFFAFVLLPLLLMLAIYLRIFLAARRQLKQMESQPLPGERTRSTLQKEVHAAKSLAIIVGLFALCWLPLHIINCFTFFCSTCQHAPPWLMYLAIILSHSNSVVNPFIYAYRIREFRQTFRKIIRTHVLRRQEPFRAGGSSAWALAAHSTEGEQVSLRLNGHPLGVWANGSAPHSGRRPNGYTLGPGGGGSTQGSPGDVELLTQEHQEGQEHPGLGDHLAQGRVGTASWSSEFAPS

Ki (hA3AR [1]): 88.4 ± 13.6 nM
Molecule: OC[C@H]1O[C@@H](n2cnc3c(NC4CCCC4)ncnc32)[C@H](O)[C@@H]1O [CPA]

Molecule: CNC(=O)[C@@]12C[C@@H]1[C@@H](n1cnc3c(NCc4cccc(Cl)c4)nc(C#Cc4ccc5ccc6cccc7ccc4c5c67)nc31)[C@H](O)[C@@H]2O [Compound 2, (1S,2R,3S,4R,5S)-4-(6-(3-chlorobenzylamino)-2-(pyren-1-ylethynyl)-9H-purin-9-yl)-2,3-dihydroxy-N-methylbicyclo[3.1.0]hexane-1-carboxamide]
specific fluorescent binding by FCM, mA3AR (mA3AR [2]; AR-expressing HEK293 cells): failed to show specific fluorescent binding
specific fluorescent binding by FCM, hA3AR (hA3AR [3]): failed to show specific fluorescent binding

Ki (mA1AR [4]): 143 nM
Ki (mA2AAR [5]): 717 ± 19 nM
Ki (mA3AR [6]): 261 ± 29 nM
t1/2 of dissociation (mA3AR [2]; 5 nM for 2 h, then NECA (100 µM)): 39.4 ± 4.2 min
t1/2 of association (mA3AR [2]; 5 nM, listed as MRS5218): 38 min and 37.8 ± 2.9 min
Kd (mA3AR [2]; read-out: Kd app, saturation, whole cells, 2 h, absence of sucrose): 7.52 ± 0.49 nM
Bmax (mA3AR [2]; saturation, whole cells, 2 h, absence of sucrose): 99,420±18,110 MESF/cell
specific binding to mA2BAR-HEK293 cells (mA2BAR): became detectable
specific binding to mA1AR-HEK293 cells (mA1AR [7]): not observed
specific binding to mA2AAR-HEK293 cells (mA2AAR [8]): not observed
Molecule: (1′S,2′R,3′S,4′S,5′S)-4′-[6-(3-chlorobenzylamino)-2-(N-cyanine(β-aminoethylaminocarbonyl)-1-butynyl)-9-yl]-2′,3′-dihydroxybicyclo[3.1.0]hexane-1′-carboxylic acid N-methylamide [Compound 1]
specific labeling of mA3AR-HEK293 cells (mA3AR [2]; 50-300 nM, 2 h, nonspecific with 100 µM NECA): specifically labeled mA3AR-HEK293 cells versus cells expressing other AR subtypes
% inhibition, A1AR (hA1AR): h: 36%
Ki (hA2AAR): 4730 nM

Source: publication PMC3604185 (Biochemical pharmacology, 2013)
